High-throughput results deposited in PubChem BioAssay by several laboratories.
STAT1 activator: STAT1 signaling activators, primary screen, cell-based, HTS, luciferase reporter | NIH 3T3 STAT1-luciferase reporter, IFN-gamma, luminescence; 100% = IFN-gamma alone, no compound | activation (% of control), % at 5.5 µM | 200,000 compounds, 2.6% hits;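 active = activation above the screen-wide mean activation plus 3 SD, cut at about 130% in these data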
APP 5'UTR act: activators of APP 5'UTR luciferase reporter, primary screen, SH-SY5Y cells; SH-SY5Y APP 5'UTR luciferase reporter, luminescence; zero percent = DMSO vehicle wells; activation, % at 2 µM; 190,000 compounds, 1% hits;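 active = activation above a set limit, based on mean plus 3 SD of controls, cut at about 140% in these data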
NF-kB neuron act: activators of NF-kB expression in neurons, primary screen, cell-based, HTS; 190,000 compounds, 1.6% hits; fold change at 12.5 µM; human neuronal cells, NF-kB reporter expression; hits give high values; AID 1239, 2008; in the data active = fold change above about 3.3
STAT3 blocker: IL-6 driven STAT3 reporter inhibitors, primary screen, U3A cells, luciferase, luminescence, MLSCN library; IL-6 STAT3-luciferase reporter; host cell line lacks STAT1; inhibition, % at 5.5 µM; 190,000 compounds, 0.89% hits;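 active = inhibition above the mean inhibition across all screened compounds plus 3 SD, cut at about 44% in these data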
STAT1 blocker: STAT1 signaling inhibitors, primary screen, cell-based, HTS, luciferase reporter; NIH 3T3 STAT1-luciferase reporter, IFN-gamma, luminescence; inhibition, % at 5.5 µM; 200,000 compounds, 0.35% hits; AID 920, 2007;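 active = inhibition above a set limit, the mean inhibition across all tested compounds plus 3 SD, cut at about 34% in these data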
STAT3 activator: IL-6 driven STAT3 reporter potentiators, primary screen, U3A cells, luciferase, luminescence, MLSCN library; 190,000 compounds, 0.91% hits; activation (% of control), % at 5.6 µM; IL-6 STAT3-luciferase reporter; 100% = signal with IL-6 EC80 alone; AID 871, 2007;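 active = activation above the screen-wide mean of compound activation plus 3 SD, cut at about 130% in these data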
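Test system: human U3A cells carrying STAT3-luciferase construct; control set: IL-6-only wells as 100% reference; timing: compound pre-incubation 1 h before IL-6, then 6 h stimulation at 37 °C; also added: IL-6 stimulus at 33 ng/mL final; evaluation: % activation versus median of IL-6-stimulated wells; detection: reporter luminescence signal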
STAT1 activ conf: STAT1 signaling activators, confirmation, cell-based, HTS, luciferase reporter | shares compounds with STAT1 activator | NIH 3T3 STAT1-luciferase reporter, IFN-gamma potentiation, luminescence; 100% = IFN-gamma EC80 alone, no compound | activation (% of control), % at 5.7 µM | 1,200 compounds, 97% hits;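 active = activation above a set limit carried over from the earlier primary STAT1 screen, cut at about 140% in these data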
NFkB act: NF-kB reporter activators, TNF-alpha stimulated, counter-screen for STAT1 activator project, cell-based, HEK293T, luciferase luminescence | AID 1306, 2008 | activation (% of control), % at 5.7 µM | shares compounds with STAT1 activator | 1,200 compounds, 43% hits | 100% = TNF-alpha with vehicle only;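 active = activation above the mean of solvent-only control wells plus 3 SD, set per campaign, cut at about 130% in these data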;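 also: TNF-alpha given at a submaximal dose yielding about 80% of full reporter signal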
STAT3 act STAT1c: STAT3 reporter activation by STAT1 hits, confirmation, counter-screen for STAT1 activator project, U3A cells, luciferase, luminescence; shares compounds with STAT1 activator; 1,200 compounds, 46% hits; activation (% of control), % at 5.7 µM; IL-6; cells lack STAT1; 100 = IL-6 alone, no compound effect;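 active = activation above the solvent-only control well mean plus 3 SD, set per plate batch, cut at about 110% in these data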;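 also: higher means more STAT3 reporter activation so hits are non-selective activators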
Of the large screens only hits and unclear results are named; the others gave an inactive call (follow-up assays come after a bar, where shown). A selection: hits, their analogues and other compounds. The true share with any hit is near 4.9%.

CC(=O)N/C(=C\c1ccccc1)C(=O)Nc1ccccc1C	none
COc1ccc2oc(=O)c(/C(C)=N/Nc3nc(-c4cc(C)ccc4C)cs3)cc2c1	none
Cc1ccc(S(=O)(=O)c2cc3ccccc3nc2N)cc1	none
COc1ccc(-c2csc(-c3ccc(C(=O)O)cc3)n2)cc1	STAT1 activator 182, NF-kB neuron act 7.6 | STAT1 activ conf 242 | NFkB act 146 | STAT3 act STAT1c 144
Nc1nc(-c2ccc(Cl)cc2)nn1C(=O)c1ccco1	none
O=C(NCc1ccccn1)c1cc(-c2ccc(-c3ccccc3)cc2)nc2ccccc12	STAT1 activator 156 | STAT1 activ conf 199 | NFkB act inactive | STAT3 act STAT1c 148
Cc1ccnc(NC(=O)Nc2ccc(F)cc2)c1	STAT1 activator 158, NF-kB neuron act 4.8 | STAT1 activ conf 224 | NFkB act inactive | STAT3 act STAT1c inactive
S=C(Nc1ccccn1)c1ccccn1	STAT1 activator 153, NF-kB neuron act 20 | STAT1 activ conf 178 | NFkB act inactive | STAT3 act STAT1c 112
CCNC(=S)/N=C(\N)Nc1nc(C)c2cc(C)ccc2n1	STAT1 activator 182 | STAT1 activ conf 179 | NFkB act 141 | STAT3 act STAT1c 125
O=C(NCCN1CCOCC1)c1cc(-c2ccc(Cl)cc2)on1	none
Cc1cccc2nc(CSc3ncccc3C(=O)O)cn12	none
COc1cc(OC)cc(C(=O)Nc2nc3ccc(S(C)(=O)=O)cc3s2)c1	none
COc1ccc(C(=O)Nc2ccc3cn[nH]c3c2)c(OC)c1	STAT1 activator 164 | STAT1 activ conf 185 | NFkB act 134 | STAT3 act STAT1c 116
CC(=O)C1=C(O)C(=O)N(CCc2ccccc2)C1c1ccccc1[N+](=O)[O-] (stereo not drawn)	none
Cc1cc(C)cc(NC(=S)NN)c1	none
COCCn1c(C)cc(C(=O)CSc2nc3ccccc3o2)c1C	STAT1 activator 158, APP 5'UTR act 177 | STAT1 activ conf 215 | NFkB act inactive | STAT3 act STAT1c inactive
CCn1cc(/C=N\NC(=O)c2ccccc2Cl)cn1	none
CC(=O)Nc1ccc(-c2csc(Nc3ncccn3)n2)cc1	STAT1 activator 155, APP 5'UTR act 141 | STAT1 activ conf 168 | NFkB act inactive | STAT3 act STAT1c 111
COc1ccc(NC(=S)Nc2ccc3nccnc3c2)cc1	STAT1 activator 153 | STAT1 activ conf 141 | NFkB act inactive | STAT3 act STAT1c inactive
CCOC(=O)c1sc(NC(=O)c2sccc2C)cc1C	STAT1 activator 152, APP 5'UTR act 154, NF-kB neuron act 12 | STAT1 activ conf 252 | NFkB act inactive | STAT3 act STAT1c inactive
Cn1ccs/c1=N\C(=O)Nc1cccc(Cl)c1	STAT1 activator 156, NF-kB neuron act 3.7 | STAT1 activ conf 184 | NFkB act 134 | STAT3 act STAT1c inactive
COc1ccc(-c2nnc(N(C)C(=O)C3CCCO3)s2)cc1 (stereo not drawn)	none
CCN1C(=S)SC(=O)C1=C1C=C(C)N(CCO)C(C)=C1	STAT1 activator 158 | STAT1 activ conf 190 | NFkB act inactive | STAT3 act STAT1c 124
O=C(Nc1ccc2oc(-c3ccccc3)nc2c1)c1ccco1	STAT1 activator 168, APP 5'UTR act 178, NF-kB neuron act 5.1 | STAT1 activ conf 202 | NFkB act 134 | STAT3 act STAT1c inactive
CCc1ccc(C2=NN(S(C)(=O)=O)C(c3cccs3)C2)cc1 (stereo not drawn)	STAT1 activator 156, APP 5'UTR act 182, NF-kB neuron act 8.4 | STAT1 activ conf 218 | NFkB act 142 | STAT3 act STAT1c 129
CC(=O)Nc1ccc2c(c1)ncn2C	none
Cc1cnc(C(=O)Nc2ccc(F)c(F)c2)cn1	none
S=C1NC2CCCCC2N1 (stereo not drawn)	none
O=C(O)/C=C\C(=O)Nc1ccccc1C#Cc1ccc(Br)cc1	STAT1 activator 159, APP 5'UTR act 158, NF-kB neuron act 8 | STAT1 activ conf 131 | NFkB act inactive | STAT3 act STAT1c inactive
O=C(NN/C(=N/S(=O)(=O)c1ccc(Cl)cc1)c1ccccc1)c1ccc(O)cc1	STAT1 activator 152 | STAT1 activ conf 154 | NFkB act inactive | STAT3 act STAT1c 111
CC(C)CCN1CCN(Cc2cccc3cccnc23)CC1CCO (stereo not drawn)	none
O=C(/C=C/c1cccc(F)c1)Nc1nccs1	STAT1 activator 151, NF-kB neuron act 3.6 | STAT1 activ conf 175 | NFkB act 137 | STAT3 act STAT1c 112
Cc1ccc(NC(=O)/C(Cl)=C/c2ccccc2)cc1C	STAT1 activator 177, APP 5'UTR act 139, NF-kB neuron act 9.1 | STAT1 activ conf 230 | NFkB act inactive | STAT3 act STAT1c inactive
O=C(O)/C=C\C(=O)N1CCc2ccccc21	none
CN(C(=O)COC(=O)c1ccc([N+](=O)[O-])cc1N)c1ccccc1	none
Cc1cccc(NC(=O)Nc2ccc(C#N)cc2)n1	STAT1 activator 208 | STAT1 activ conf 141 | NFkB act 136 | STAT3 act STAT1c 125
Cc1cccc(-n2ncc3c(NCc4ccccc4)ncnc32)c1	none
O=C(Nc1cccc(NC(=O)c2ccc3c(c2)OCO3)c1)c1ccccc1	none
O=C(Nc1nc2ccccc2s1)c1ccc(N2CCCCC2)c([N+](=O)[O-])c1	STAT1 activator 166 | STAT1 activ conf 197 | NFkB act inactive | STAT3 act STAT1c inactive
CCOc1ccc(Nc2oc(-c3ccc(Cl)cc3)nc2C#N)cc1	none
COc1ccc(Oc2nc(-c3ccccn3)ncc2OC)cc1	none
COCCNC(=O)c1noc2c1CCc1cc(OC)ccc1-2	none
